EC50, CC50 and selectivity ratio data for 20 compounds are collected here from ChEMBL document CHEMBL3739385, “Stelleralides D-J and Anti-HIV Daphnane Diterpenes from Stellera chamaejasme” (J Nat Prod, 2015).

Series [1] has as its system Human immunodeficiency virus 1. Description: Antiviral activity against HIV-1 NL4-3 infected in MT4 cells assessed as viral replication measured on day 4 post infection by ELISA. The class given is functional, organism-based. To be noted: Human immunodeficiency virus 1, NL4-3, MT4, 96 h. In outline: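 HIV-1 NL4-3 at MOI 0.001 infects MT4 cells in the presence of graded compound concentrations. Fresh medium with compound is added 48 h after infection to keep the cells growing. On day 4 post-infection, replication is read by p24 ELISA.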
In general terms: ELISA stands for enzyme-linked immunosorbent assay.

The test system of the next series is MT4. Description: Cytotoxicity against human MT4 cells by cellTiterGlo assay. It is filed as cell-based. A digest of the protocol:
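MT4 cells are cultured in parallel with the antiviral assay and treated with compounds. Viability is read with CellTiter-Glo luminescent reagent, which quantifies ATP in metabolically active cells. CC50, the concentration reducing viable cells by 50%, is calculated from the dose-response curve.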
(In general: Cellular ATP, detected with luciferase, serves as a proxy for viable cell number.)

The nature of series [2]: Selectivity index, ratio of CC50 for human MT4 cells to EC50 for HIV-1 NL4-3 infected in MT4 cells. The class given is toxicity, cell-based. Particulars: read-out: Ratio CC50/EC50.

Where only a bound is given, the exact number is not on record here.

Consider `C=C(C)[C@@]12O[C@@]3(/C=C/C=C/CCCCCCCCC)O[C@@H]1[C@@H]1[C@@H]4O[C@]4(CO)[C@@H](O)[C@]4(O)C(=O)C(C)=C[C@H]4[C@@]1(O3)[C@H](C)[C@H]2OC(C)=O`, for which the EC50 (as a rule, the midpoint of the concentration-response curve) in series [1] came out at 12 nM. Also, the half-maximal cytotoxic concentration (CC50) (usually the concentration giving 50% cytotoxicity) with MT4 is at least 15600 nM. In addition, the selectivity ratio in series [2] was at least 1300.

For `C=C(C)[C@]12C[C@@H](COC(=O)c3ccccc3)[C@]34OC5(CCCCCCC[C@H](C)[C@@H]6[C@@H]3[C@]3(O[C@]6(C)OC3=O)[C@H](O)[C@@]3(COC(=O)CCCCCCC/C=C\C/C=C\CCCCC)O[C@H]3[C@H]4[C@H]1O5)O2`, in series [1], the concentration for a half-maximal effect (EC50) is 6710 nM. The compound also had a CC50 in the series on MT4 of at least 10800 nM. For the same compound, the selectivity ratio in series [2] was at least 1.

For `C=C(C)[C@]12C[C@@H](COC(=O)c3ccccc3)[C@@]34OC5(O[C@@H]1[C@@H]3[C@@H]1O[C@]1(CO)[C@@H](O)[C@@]1(O)[C@H]4[C@H]([C@H](C)[C@@H]1OC(=O)c1ccccc1)[C@H](C)C[C@@H](OC(=O)c1ccccc1)CCCC[C@H]5O)O2`, the EC50 in series [1] came out at 0.73 nM. The compound also yielded a CC50 in the series with MT4 of at least 11200 nM. In addition, the selectivity ratio in series [2] is at least 15300.

For the compound `C=C(C)[C@]1(O)C[C@@H](C)[C@@]2(O)[C@H]([C@H]1OC(=O)/C=C/C=C/CCCCCCCCC)[C@@H]1O[C@]1(CO)[C@@H](O)[C@]1(O)C(=O)C(C)=C[C@H]12`, the EC50 in series [1] was 59 nM. This compound came in with a 50% cytotoxic concentration (CC50) in the series on MT4 of at least 16600 nM. In series [2], the selectivity ratio is at least 281.

As to `C=C(C)[C@]12C[C@@H](C)[C@@]34OC(/C=C/C=C/CCCCCCCCCC)(O[C@@H]1[C@@H]3[C@@H]1O[C@]1(CO)[C@@H](O)[C@]1(O)C(=O)C(C)=C[C@H]14)O2`, the half-maximal effective concentration (EC50) in series [1] worked out at 13 nM. The compound further gave a 50% cytotoxic concentration (CC50) in the series with MT4 of at least 16700 nM. The selectivity ratio in series [2] was at least 1280.

With `C=C(C)[C@]12C[C@@H](COC(=O)c3ccccc3)[C@]34OC5(CCCCCCC[C@H](C)[C@@H]6[C@@H]3[C@]3(O[C@]6(C)OC3=O)[C@H](O)[C@@]3(CO)O[C@H]3[C@H]4[C@H]1O5)O2`, in series [1], the EC50 worked out at 330 nM. This compound showed a cytotoxic concentration (CC50) with MT4 of at least 13800 nM. In addition, the selectivity ratio in series [2] is at least 41.

In the case of `C=C(C)[C@]12C[C@@H](COC(=O)c3ccccc3)[C@]34OC5(CCCCCCC[C@H](C)[C@@H]6[C@@H]3[C@]3(O[C@]6(C)OC3=O)[C@H](O)[C@@]3(COC(=O)CCCCCCCCCCCCCCC)O[C@H]3[C@H]4[C@H]1O5)O2`, the concentration giving a half-maximal response (EC50) in series [1] amounted to 590 nM. Moreover, the 50% cytotoxic concentration (CC50) in the series with MT4 was at least 11100 nM. Moreover, in series [2], the selectivity ratio was at least 18.

On to `C=C(C)[C@@]12OC3(/C=C/C=C/CCCCCCCCCC)O[C@@H]1[C@@H]1[C@@H]4O[C@]4(CO)[C@@H](O)[C@]4(O)C(=O)C(C)=C[C@H]4[C@@]1(O3)[C@H](C)[C@H]2OC(C)=O`, for which the EC50 in series [1] came to 39 nM. The same compound yielded a CC50 in the series on MT4 of at least 15300 nM. For the same compound, the selectivity ratio in series [2] is at least 392.

With `C=C(C)[C@]12C[C@@H](COC(=O)c3ccccc3)[C@@]34OC5(O[C@@H]1[C@@H]3[C@@H]1O[C@]1(COC(=O)c1ccccc1)[C@@H](O)[C@@]1(O)[C@H]4[C@H]([C@H](C)[C@@H]1O)[C@H](C)CCCCCC[C@H]5O)O2`, the half-maximal effective concentration (EC50) in series [1] came to 0.98 nM. The CC50 in the series with MT4 is at least 12900 nM. Further, the selectivity ratio in series [2] is at least 13200.

As to `C=C(C)[C@]12C[C@@H](C)[C@@]34O[C@](/C=C/C=C/CCCCCCCCC)(O[C@@H]1[C@@H]3[C@@H]1O[C@]1(CO)[C@@H](O)[C@]1(O)C(=O)C(C)=C[C@H]14)O2`, the concentration giving a half-maximal response (EC50) in series [1] was found to be 2.6 nM. Further, the CC50 with MT4 was at least 14000 nM. For the same compound, in series [2], the selectivity ratio is at least 5380.

Consider `C=C(C)[C@]12C[C@@H](COC(C)=O)[C@@]34OC5(O[C@@H]1[C@@H]3[C@@H]1O[C@]1(CO)[C@@H](O)[C@@]1(O)[C@H]4[C@H]([C@H](C)[C@@H]1OC(=O)c1ccccc1)[C@H](C)C[C@@H](OC(=O)c1ccccc1)CCCC[C@H]5O)O2`, for which the EC50 in series [1] is 0.93 nM. For the same compound, the CC50 in the series with MT4 is at least 12000 nM. The selectivity ratio in series [2] was at least 12900.

Consider `C=C(C)[C@]1(O)C[C@@H](C)[C@@]2(O)[C@H]([C@H]1OC(=O)/C=C/C=C/CCCCCCCCC)[C@H](O)[C@@](O)(CO)[C@@H](O)[C@]1(O)C(=O)C(C)=C[C@H]12`, for which the 50% effective concentration (EC50) in series [1] is 44 nM. In the series with MT4, the CC50 was at least 4400 nM. Besides, the selectivity ratio in series [2] is at least 100.

As to `C=C(C)[C@]12C[C@@H](COC(=O)c3ccccc3)[C@@]34OC5(O[C@@H]1[C@@H]3[C@@H]1O[C@]1(CO)[C@@H](O)[C@@]1(O)[C@H]4[C@H]([C@H](C)[C@@H]1OC(=O)c1ccccc1)[C@H](C)CCCCCC[C@H]5O)O2`, the EC50 in series [1] came to 0.06 nM. In the series with MT4, this compound yielded a CC50 of at least 1290 nM. Besides, the selectivity ratio in series [2] is at least 21500.

With `C=C(C)[C@]12C[C@@H](C)[C@@]34OC5(CCCCCCC[C@@H](C)[C@H]6[C@H](C)[C@H](OC(=O)c7ccccc7)[C@@](O)([C@H](O)[C@@]7(CO)O[C@H]7[C@H]3[C@H]1O5)[C@@H]64)O2`, in series [1], the EC50 came out at 1.1 nM. Besides, in the series on MT4, the cytotoxic concentration (CC50) was at least 15700 nM. The selectivity ratio in series [2] is at least 14300.

On to `C=C(C)[C@]12C[C@@H](C)[C@]34O[C@]5(CCCCCCC[C@H](C)[C@@H]6[C@@H]3[C@]3(O[C@]6(C)OC3=O)[C@H](O)[C@@]3(CO)O[C@H]3[C@H]4[C@H]1O5)O2`, for which, in series [1], the EC50 is 1120 nM. For the same compound, in the series with MT4, the half-maximal cytotoxic concentration (CC50) was at least 18300 nM. Further, in series [2], the selectivity ratio is at least 16.

On to `C=C(C)[C@@]1(O)[C@H](OC(=O)/C=C/C=C/CCCCCCCCC)[C@@H]2[C@@H]3O[C@]3(CO)[C@@H](O)[C@]3(O)C(=O)C(C)=C[C@H]3[C@@]2(O)[C@H](C)[C@H]1OC(C)=O`, for which the EC50 in series [1] turned out to be 44 nM. This compound had a CC50 in the series with MT4 of at least 15200 nM. The selectivity ratio in series [2] was at least 345.

As for `C=C(C)[C@]12C[C@@H](COC(=O)c3ccccc3)[C@@]34OC5(CCCCCCC[C@@H](C)[C@H]6[C@H](C)C(=O)[C@@](O)([C@H](O)[C@@]7(CO)O[C@H]7[C@H]3[C@H]1O5)[C@@H]64)O2`, the EC50 in series [1] came out at 48 nM. In the series on MT4, this compound displayed a CC50 of at least 15300 nM. Moreover, the selectivity ratio in series [2] is at least 318.

As for `C=C(C)[C@@]12OC3(/C=C/C=C/CCCCCCCCCC)O[C@@H]1[C@@H]1[C@@H]4O[C@]4(CO)[C@@H](O)[C@]4(O)C(=O)C(C)=C[C@H]4[C@@]1(O3)[C@H](C)[C@H]2O`, the EC50 in series [1] was 120 nM. In the series with MT4, this compound returned a CC50 of at least 16300 nM. In series [2], the selectivity ratio is at least 135.

In the case of `C=C(C)[C@]12C[C@@H](C)[C@@]34O[C@](CCCCCCCCC)(O[C@@H]1[C@@H]3[C@@H]1O[C@]1(CO)[C@@H](O)[C@]1(O)C(=O)C(C)=C[C@H]14)O2` [SIMPLEXIN], in series [1], the EC50 stood at 47 nM. This compound yielded a CC50 in the series on MT4 of at least 18800 nM. Moreover, the selectivity ratio in series [2] is at least 400.

In the series on MT4, `Cc1cn([C@H]2C[C@H](N=[N+]=[N-])[C@@H](CO)O2)c(=O)[nH]c1=O` [ZIDOVUDINE] returned a cytotoxic concentration (CC50) of at least 3740 nM.
